From ChEMBL document CHEMBL3407374, “Synthesis of structural analogues of hexadecylphosphocholine and their antineoplastic, antimicrobial and amoebicidal activity” (Eur J Med Chem, 2015)
Converted amounts (≈) assume the structure as drawn.

Key:
Staphylococcus aureus = experiment: Antimicrobial activity against Staphylococcus aureus ATCC 29/58 assessed as prevention of colony formation after 24 hrs by spectrophotometry; assay type: functional; settings: ATCC 29/58, 24 h
In short: (§1)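 Bacteria grown 24 h on blood agar, Candida on Sabouraud agar; suspensions in physiological solution (pH 7.2), 5 × 10⁷ CFU/ml bacteria, 5 × 10⁵ CFU/ml Candida. […] suspension added to aqueous compound solution plus double-strength peptone broth (bacteria) or Sabouraud medium (Candida). Incubated 24 h at 37 °C in 96-well plates, then subcultured on agar 24 h at 37 °C.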

Acanthamoeba quina [1] = experiment: Antiprotozoal activity against Acanthamoeba quina trophozoites assessed as viability after 1 to 48 hrs by trypan blue exclusion assay; assay type: functional
In short: (§2)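 Trophozoites axenized from 2-day monoxenic agar cultures via BCS then PYG media with antibiotics, then cultured antibiotic-free in PYG. 2 × 10⁵ cells/ml suspension mixed 1:1 with medium holding compound; final […]. Survivors counted by haemocytometer with trypan blue at 1, 24, 48 h; eradication confirmed by 14-day PYG regrowth; MTC = lowest concentration giving 100% eradication.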

MCF7 = experiment: Cytotoxicity against human MCF7 cells after 24 hrs by MTT method; assay type: functional, cell-based; settings: MCF7, 24 h
In short: (§3)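 MCF-7 grown in MEM with NEA, FCS, glutamine; A2780 in RPMI-1640 with FCS, glutamine; 37 °C, 5% CO₂, trypsin-EDTA passaging. Seeded 20 000 cells/well, treated after about 20 h; 24-h exposure. MTT read-out, formazan dissolved in DMSO, read at 492/520 nm. IC50 from log inhibitor versus normalized response sigmoidal fit.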

Escherichia coli = experiment: Antimicrobial activity against Escherichia coli ATCC 377/79 assessed as prevention of colony formation after 24 hrs by spectrophotometry; assay type: functional; settings: ATCC 377/79, 24 h; in short: as §1
[2] = Solubility of the compound in water; assay type: physicochemical; settings: buffer
Acanthamoeba lugdunensis = experiment: Antiprotozoal activity against Acanthamoeba lugdunensis trophozoites assessed as viability after 1 to 48 hrs by trypan blue exclusion assay; assay type: functional; in short: as §2
HuT78 = experiment: Cytotoxicity against human HUT78 cells after 24 hrs by MTS method; assay type: functional, cell-based; settings: HuT78, 24 h
In short: (§4)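 THP-1 and HUT-78 grown in suspension in RPMI-1640 with FCS, glutamine, penicillin-streptomycin, NEA, 2-sulfanylethanol, sodium pyruvate; 37 °C, 5% CO₂; passaged by centrifugation. 24-h exposure; MTS read-out (water-soluble formazan) at 492/520 nm. IC50 from log inhibitor versus normalized response sigmoidal fit.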

Acanthamoeba quina [3] = experiment: Ratio of miltefosine MTC to compound MTC for Acanthamoeba quina trophozoites assessed as viability after 1 to 48 hrs by trypan blue exclusion assay; assay type: functional
Candida albicans = experiment: Antimicrobial activity against Candida albicans ATCC 8186 assessed as prevention of colony formation after 24 hrs by spectrophotometry; assay type: functional; settings: ATCC 8186, 24 h; in short: as §1
[4] = Cytotoxicity against human lymphocytes assessed as growth inhibition at 500 uM after 24 hrs by MTS method; assay type: cell-based, Lymphocyte; settings: for inhibition at 24 h, 500 µM: human lymphocytes, read-out: GI; for growth inhibition (GI): lymphocyte, 24 h, 500 µM
A2780 = experiment: Cytotoxicity against human A2780 cells after 24 hrs by MTT method; assay type: functional, cell-based; settings: A2780, 24 h; in short: as §3
THP-1 = experiment: Cytotoxicity against human THP1 cells after 24 hrs by MTS method; assay type: functional, cell-based; settings: THP-1, 24 h; in short: as §4
[5] = Critical micelle concentration of the compound; assay type: ADME

CCCCCCCCCCCCCCC[N+](C)(C)CCOP(=O)([O-])OCC
MIC (Staphylococcus aureus): > 1000 µM | MTC (Acanthamoeba quina [1]): 62.5 µM | IC50 (MCF7): 14.4 µM | MIC (Escherichia coli): > 1000 µM | solubility [2]: soluble | MTC (Acanthamoeba lugdunensis): 62.5 µM | IC50 (HuT78): 35.2 µM | Ratio (Acanthamoeba quina [3]): 2 | MIC (Candida albicans): 21.1 µM (≈ 8.62 µg/mL) | inhibition at 24 h, 500 µM [4]: 10% | IC50 (A2780): 7.44 µM | IC50 (THP-1): 30.5 µM

CCCCCCCCCCCCCC[N+](C)(C)CCOP(=O)([O-])OCCC
MIC (Staphylococcus aureus): > 1000 µM | MTC (Acanthamoeba quina [1]): 125 µM | IC50 (MCF7): 20.9 µM | MIC (Escherichia coli): > 1000 µM | solubility [2]: soluble | MTC (Acanthamoeba lugdunensis): 125 µM | IC50 (HuT78): 29.1 µM | MIC (Candida albicans): 86.3 µM (≈ 35.2 µg/mL) | inhibition at 24 h, 500 µM [4]: 12% | IC50 (A2780): 9.26 µM | IC50 (THP-1): 29.4 µM

CCCCCCCCCCCC[N+](C)(C)CCOP(=O)([O-])OCCCCC
MIC (Staphylococcus aureus): > 1000 µM | MTC (Acanthamoeba quina [1]): 125 µM | IC50 (MCF7): 25.8 µM | MIC (Escherichia coli): > 1000 µM | solubility [2]: soluble | MTC (Acanthamoeba lugdunensis): 125 µM | IC50 (HuT78): 68 µM | MIC (Candida albicans): 352 µM (≈ 144 µg/mL) | IC50 (A2780): 18.3 µM | IC50 (THP-1): 71.2 µM

CCCCCCCCCCC[N+](C)(C)CCOP(=O)([O-])OCCCCCC
MIC (Staphylococcus aureus): > 1000 µM | MTC (Acanthamoeba quina [1]): 125 µM | IC50 (MCF7): 64.5 µM | MIC (Escherichia coli): > 1000 µM | solubility [2]: soluble | MTC (Acanthamoeba lugdunensis): 62.5 µM | IC50 (HuT78): 96 µM | MIC (Candida albicans): 360 µM (≈ 147 µg/mL) | IC50 (A2780): 25.7 µM | IC50 (THP-1): 31.2 µM

CCCCCCCCCC[N+](C)(C)CCOP(=O)([O-])OCCCCCCC
MIC (Staphylococcus aureus): > 1000 µM | MTC (Acanthamoeba quina [1]): 125 µM | IC50 (MCF7): 26.2 µM | MIC (Escherichia coli): > 1000 µM | solubility [2]: soluble | MTC (Acanthamoeba lugdunensis): 125 µM | IC50 (HuT78): 437 µM | MIC (Candida albicans): 352 µM (≈ 144 µg/mL) | growth inhibition (GI) [4]: Non-toxic | IC50 (A2780): 4.7 µM | IC50 (THP-1): 647 µM

CCCCCCCCC[N+](C)(C)CCOP(=O)([O-])OCCCCCCCC
MIC (Staphylococcus aureus): > 1000 µM | MTC (Acanthamoeba quina [1]): 125 µM | IC50 (MCF7): 19.2 µM | MIC (Escherichia coli): > 1000 µM | solubility [2]: soluble | MTC (Acanthamoeba lugdunensis): 125 µM | IC50 (HuT78): 280 µM | MIC (Candida albicans): 367 µM (≈ 150 µg/mL) | growth inhibition (GI) [4]: Non-toxic | IC50 (A2780): 4.32 µM | IC50 (THP-1): 544 µM

CCCCCCCCCOP(=O)([O-])OCC[N+](C)(C)CCCCCCCC
MIC (Staphylococcus aureus): > 1000 µM | MTC (Acanthamoeba quina [1]): 250 µM | IC50 (MCF7): 34 µM | MIC (Escherichia coli): > 1000 µM | solubility [2]: soluble | MTC (Acanthamoeba lugdunensis): 250 µM | IC50 (HuT78): 146 µM | MIC (Candida albicans): 734 µM (≈ 299 µg/mL) | growth inhibition (GI) [4]: Non-toxic | IC50 (A2780): 7.31 µM | IC50 (THP-1): 170 µM

CCCCCCCCCCOP(=O)([O-])OCC[N+](C)(C)CCCCCCC
MIC (Staphylococcus aureus): > 1000 µM | MTC (Acanthamoeba quina [1]): 250 µM | IC50 (MCF7): 62.2 µM | MIC (Escherichia coli): > 1000 µM | solubility [2]: soluble | MTC (Acanthamoeba lugdunensis): 250 µM | IC50 (HuT78): 52.9 µM | MIC (Candida albicans): 180 µM (≈ 73.3 µg/mL) | IC50 (A2780): 35.1 µM | IC50 (THP-1): 101 µM

CCCCCCCCCCCOP(=O)([O-])OCC[N+](C)(C)CCCCCC
MIC (Staphylococcus aureus): > 1000 µM | MTC (Acanthamoeba quina [1]): 250 µM | IC50 (MCF7): 111 µM | MIC (Escherichia coli): > 1000 µM | solubility [2]: soluble | MTC (Acanthamoeba lugdunensis): 125 µM | IC50 (HuT78): 82.6 µM | MIC (Candida albicans): 188 µM (≈ 76.4 µg/mL) | IC50 (A2780): 19.2 µM | IC50 (THP-1): 92 µM

CCCCCCCCCCCCOP(=O)([O-])OCC[N+](C)(C)CCCCC
MIC (Staphylococcus aureus): > 1000 µM | MTC (Acanthamoeba quina [1]): 125 µM | IC50 (MCF7): 66.1 µM | MIC (Escherichia coli): > 1000 µM | solubility [2]: soluble | MTC (Acanthamoeba lugdunensis): 125 µM | IC50 (HuT78): 55.2 µM | MIC (Candida albicans): 184 µM (≈ 74.8 µg/mL) | IC50 (A2780): 24.8 µM | IC50 (THP-1): 93.2 µM

CCCCCCCCCCCCCCOP(=O)([O-])OCC[N+](C)(C)CCC
MIC (Staphylococcus aureus): > 1000 µM | MTC (Acanthamoeba quina [1]): 125 µM | IC50 (MCF7): 50.6 µM | MIC (Escherichia coli): > 1000 µM | solubility [2]: soluble | MTC (Acanthamoeba lugdunensis): 125 µM | IC50 (HuT78): 51.4 µM | MIC (Candida albicans): 11.7 µM (≈ 4.77 µg/mL) | IC50 (A2780): 28.6 µM | IC50 (THP-1): 127 µM

CCCCCCCCCCCCCCCOP(=O)([O-])OCC[N+](C)(C)CC
MIC (Staphylococcus aureus): > 1000 µM | MTC (Acanthamoeba quina [1]): 125 µM | IC50 (MCF7): 43.3 µM | MIC (Escherichia coli): > 1000 µM | solubility [2]: soluble | MTC (Acanthamoeba lugdunensis): 125 µM | IC50 (HuT78): 62.7 µM | MIC (Candida albicans): 2.93 µM (≈ 1.19 µg/mL) | IC50 (A2780): 10.1 µM | IC50 (THP-1): 96.8 µM

CCCCCCCCOP(=O)([O-])OCC[N+](C)(C)CCCCCCCC
CMC [5]: 1 mmol/dm3

CCCCCCCCCCCCCCCCOP(=O)([O-])OCC[N+](C)(C)C [MILTEFOSINE]
MIC (Staphylococcus aureus): 11.5 µM (≈ 4.69 µg/mL) | MTC (Acanthamoeba quina [1]): 125 µM | IC50 (MCF7): 35.7 µM | MIC (Escherichia coli): > 1000 µM | MTC (Acanthamoeba lugdunensis): 250 µM | IC50 (HuT78): 67.2 µM | CMC [5]: 1.25 umol/dm3 | MIC (Candida albicans): 2.87 µM (≈ 1.17 µg/mL) | IC50 (A2780): 8.87 µM | IC50 (THP-1): 81.3 µM
